The text below walks through data of ChEMBL document CHEMBL1938374, “Synthesis and biological characterization of 3-substituted-1H-indoles as ligands of GluN2B-containing N-methyl-D-aspartate receptors” (J Med Chem, 2011).

Calls of active or inactive are those of the source. The rule behind the calls is not given here.

Assay [1] deals with Glutamate receptor ionotropic, NMDA 2B (Rattus norvegicus) (UniProt Q00960). In words: Displacement of [3H]ifenprodil from GluN2B/NMDA in Wistar rat cerebral cortex at 10 uM after 120 mins by scintillation counting. Type of assay: tissue-based.
Glutamate receptor ionotropic, NMDA 2B (Rattus norvegicus), sequence (Q00960 27-1482 limits assumed): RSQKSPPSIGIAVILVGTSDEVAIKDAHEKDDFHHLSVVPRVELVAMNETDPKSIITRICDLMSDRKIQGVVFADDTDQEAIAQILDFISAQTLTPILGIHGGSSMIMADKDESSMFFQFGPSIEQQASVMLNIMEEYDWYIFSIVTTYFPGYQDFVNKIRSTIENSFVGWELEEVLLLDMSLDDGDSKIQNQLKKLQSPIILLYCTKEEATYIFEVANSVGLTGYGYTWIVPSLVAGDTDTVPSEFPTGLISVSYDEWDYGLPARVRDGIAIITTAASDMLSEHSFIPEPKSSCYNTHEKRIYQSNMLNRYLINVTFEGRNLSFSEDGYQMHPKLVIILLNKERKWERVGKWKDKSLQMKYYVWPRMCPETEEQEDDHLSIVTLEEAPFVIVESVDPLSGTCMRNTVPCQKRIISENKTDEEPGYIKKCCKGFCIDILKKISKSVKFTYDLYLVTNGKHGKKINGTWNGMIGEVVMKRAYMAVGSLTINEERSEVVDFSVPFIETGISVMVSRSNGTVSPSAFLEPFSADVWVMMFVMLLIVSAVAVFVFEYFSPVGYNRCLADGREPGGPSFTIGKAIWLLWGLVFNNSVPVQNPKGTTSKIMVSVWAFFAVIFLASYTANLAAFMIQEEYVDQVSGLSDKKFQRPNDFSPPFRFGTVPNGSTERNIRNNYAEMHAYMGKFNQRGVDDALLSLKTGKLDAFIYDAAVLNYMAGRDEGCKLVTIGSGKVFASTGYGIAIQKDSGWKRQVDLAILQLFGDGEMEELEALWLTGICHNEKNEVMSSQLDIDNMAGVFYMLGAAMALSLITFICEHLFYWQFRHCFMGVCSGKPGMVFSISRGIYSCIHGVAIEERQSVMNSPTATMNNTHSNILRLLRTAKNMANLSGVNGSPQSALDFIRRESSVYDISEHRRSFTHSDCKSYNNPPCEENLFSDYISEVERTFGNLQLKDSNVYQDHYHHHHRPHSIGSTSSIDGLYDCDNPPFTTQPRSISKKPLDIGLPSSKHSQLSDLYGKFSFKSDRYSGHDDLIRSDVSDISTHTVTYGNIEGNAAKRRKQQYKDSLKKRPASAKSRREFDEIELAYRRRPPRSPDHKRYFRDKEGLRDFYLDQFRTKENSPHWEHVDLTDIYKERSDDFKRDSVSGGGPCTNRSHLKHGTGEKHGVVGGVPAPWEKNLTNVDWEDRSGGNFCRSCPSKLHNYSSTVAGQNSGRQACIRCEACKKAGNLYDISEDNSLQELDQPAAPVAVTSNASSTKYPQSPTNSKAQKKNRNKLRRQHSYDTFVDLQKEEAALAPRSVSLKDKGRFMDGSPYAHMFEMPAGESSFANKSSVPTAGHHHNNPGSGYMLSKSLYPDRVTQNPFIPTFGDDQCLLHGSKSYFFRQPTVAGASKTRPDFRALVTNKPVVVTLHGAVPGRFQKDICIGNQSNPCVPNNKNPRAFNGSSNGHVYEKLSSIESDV
Assay [2] concerns Mus musculus. In words: Anticonvulsant activity in DBA/2 mouse assessed as inhibition of audiogenic clonic seizures administered as ip, 30 mins prior to auditory stimulation measured for 60 secs. It is filed as functional. The note with it: DBA/2, ip. The essentials:
(§1)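 Seizure ED50 values, in μmol/kg, were computed by the Litchfield and Wilcoxon method. At least 32 animals went into each ED50, and 95% confidence limits are reported.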

Assay [3] concerns Mus musculus. In words: Anticonvulsant activity in DBA/2 mouse assessed as inhibition of audiogenic tonic seizures administered as ip, 30 mins prior to auditory stimulation measured for 60 secs. It is filed as functional. The note with it: DBA/2, ip. The essentials: as §1
Assay [4] has as its target Glutamate receptor ionotropic, NMDA 2B (Rattus norvegicus, UniProt Q00960). In words: Displacement of [3H]ifenprodil from GluN2B/NMDA in Wistar rat cerebral cortex after 120 mins by scintillation counting. It is filed as tissue-based.
Assay [5] addresses Sigma non-opioid intracellular receptor 1 (Cavia porcellus, UniProt Q60492). In words: Displacement of [3H](+)pentazocine from sigma 1 receptor in guinea pig brain membrane after 150 mins by liquid scintillation counting. Type of assay: cell membranes.
Assay [6] is described as follows: Displacement of [3H]DTG from sigma 2 receptor after 120 mins by liquid scintillation counting in presence of (+)-SKF10,047.
Assay [7] concerns the target Glutamate receptor ionotropic, NMDA 2B (Mus musculus) (UniProt Q01097). In words: Antagonist activity at GluN2B/NMDA in FVB mouse CA1 pyramidal neurons assessed as reduction in NMDA-mediated inward current at 10 uM measured for 5 mins by whole-cell patch clamp assay in presence of glycine and tetrodotoxin. It is filed as functional, cell-based. The note with it: Pyramidal neuron.

Glutamate receptor ionotropic, NMDA 2B, sequence (Q00960 whole entry): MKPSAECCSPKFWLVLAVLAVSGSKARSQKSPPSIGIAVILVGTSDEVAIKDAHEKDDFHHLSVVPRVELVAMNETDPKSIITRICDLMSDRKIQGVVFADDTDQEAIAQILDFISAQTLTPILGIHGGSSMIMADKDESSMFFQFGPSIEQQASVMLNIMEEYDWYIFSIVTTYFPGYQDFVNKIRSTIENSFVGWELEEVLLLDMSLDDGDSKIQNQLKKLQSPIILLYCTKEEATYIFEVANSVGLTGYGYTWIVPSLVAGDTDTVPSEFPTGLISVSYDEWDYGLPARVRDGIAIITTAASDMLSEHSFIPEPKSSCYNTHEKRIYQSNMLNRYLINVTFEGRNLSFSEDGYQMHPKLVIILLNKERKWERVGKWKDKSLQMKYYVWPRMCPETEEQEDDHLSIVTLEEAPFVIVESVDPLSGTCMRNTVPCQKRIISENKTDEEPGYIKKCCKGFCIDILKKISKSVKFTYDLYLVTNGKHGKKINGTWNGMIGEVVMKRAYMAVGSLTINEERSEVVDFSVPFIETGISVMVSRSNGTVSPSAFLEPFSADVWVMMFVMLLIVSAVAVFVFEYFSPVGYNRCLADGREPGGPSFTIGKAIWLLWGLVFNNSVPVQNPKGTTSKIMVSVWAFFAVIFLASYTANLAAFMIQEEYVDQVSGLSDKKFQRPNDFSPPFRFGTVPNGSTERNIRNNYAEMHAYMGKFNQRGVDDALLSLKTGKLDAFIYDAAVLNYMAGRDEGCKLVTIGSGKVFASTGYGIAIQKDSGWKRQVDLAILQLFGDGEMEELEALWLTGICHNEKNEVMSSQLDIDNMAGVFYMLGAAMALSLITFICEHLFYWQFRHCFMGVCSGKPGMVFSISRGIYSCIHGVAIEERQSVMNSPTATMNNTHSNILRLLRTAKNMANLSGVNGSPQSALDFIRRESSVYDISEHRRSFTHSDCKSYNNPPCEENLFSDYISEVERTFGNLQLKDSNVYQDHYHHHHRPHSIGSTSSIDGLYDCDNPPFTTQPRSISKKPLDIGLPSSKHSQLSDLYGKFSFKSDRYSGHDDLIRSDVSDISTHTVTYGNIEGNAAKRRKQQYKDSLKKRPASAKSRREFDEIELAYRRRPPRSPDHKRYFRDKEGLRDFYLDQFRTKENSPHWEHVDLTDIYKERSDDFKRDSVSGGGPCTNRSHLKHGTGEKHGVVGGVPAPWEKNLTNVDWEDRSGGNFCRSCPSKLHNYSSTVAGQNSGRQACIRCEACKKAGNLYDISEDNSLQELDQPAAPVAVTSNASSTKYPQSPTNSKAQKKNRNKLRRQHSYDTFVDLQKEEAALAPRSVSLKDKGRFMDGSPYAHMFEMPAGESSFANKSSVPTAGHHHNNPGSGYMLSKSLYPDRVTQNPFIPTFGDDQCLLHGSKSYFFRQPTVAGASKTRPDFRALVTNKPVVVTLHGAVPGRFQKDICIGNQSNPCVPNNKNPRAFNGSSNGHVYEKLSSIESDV
Sigma non-opioid intracellular receptor 1, sequence (Q60492 whole entry): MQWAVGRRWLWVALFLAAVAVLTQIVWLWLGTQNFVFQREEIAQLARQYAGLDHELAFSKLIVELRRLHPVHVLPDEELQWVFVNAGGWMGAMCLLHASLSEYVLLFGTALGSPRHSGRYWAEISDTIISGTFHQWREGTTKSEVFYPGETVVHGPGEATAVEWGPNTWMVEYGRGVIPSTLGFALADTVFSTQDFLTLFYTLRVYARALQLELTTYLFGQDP
Glutamate receptor ionotropic, NMDA 2B (Mus musculus), sequence (Q01097 whole entry): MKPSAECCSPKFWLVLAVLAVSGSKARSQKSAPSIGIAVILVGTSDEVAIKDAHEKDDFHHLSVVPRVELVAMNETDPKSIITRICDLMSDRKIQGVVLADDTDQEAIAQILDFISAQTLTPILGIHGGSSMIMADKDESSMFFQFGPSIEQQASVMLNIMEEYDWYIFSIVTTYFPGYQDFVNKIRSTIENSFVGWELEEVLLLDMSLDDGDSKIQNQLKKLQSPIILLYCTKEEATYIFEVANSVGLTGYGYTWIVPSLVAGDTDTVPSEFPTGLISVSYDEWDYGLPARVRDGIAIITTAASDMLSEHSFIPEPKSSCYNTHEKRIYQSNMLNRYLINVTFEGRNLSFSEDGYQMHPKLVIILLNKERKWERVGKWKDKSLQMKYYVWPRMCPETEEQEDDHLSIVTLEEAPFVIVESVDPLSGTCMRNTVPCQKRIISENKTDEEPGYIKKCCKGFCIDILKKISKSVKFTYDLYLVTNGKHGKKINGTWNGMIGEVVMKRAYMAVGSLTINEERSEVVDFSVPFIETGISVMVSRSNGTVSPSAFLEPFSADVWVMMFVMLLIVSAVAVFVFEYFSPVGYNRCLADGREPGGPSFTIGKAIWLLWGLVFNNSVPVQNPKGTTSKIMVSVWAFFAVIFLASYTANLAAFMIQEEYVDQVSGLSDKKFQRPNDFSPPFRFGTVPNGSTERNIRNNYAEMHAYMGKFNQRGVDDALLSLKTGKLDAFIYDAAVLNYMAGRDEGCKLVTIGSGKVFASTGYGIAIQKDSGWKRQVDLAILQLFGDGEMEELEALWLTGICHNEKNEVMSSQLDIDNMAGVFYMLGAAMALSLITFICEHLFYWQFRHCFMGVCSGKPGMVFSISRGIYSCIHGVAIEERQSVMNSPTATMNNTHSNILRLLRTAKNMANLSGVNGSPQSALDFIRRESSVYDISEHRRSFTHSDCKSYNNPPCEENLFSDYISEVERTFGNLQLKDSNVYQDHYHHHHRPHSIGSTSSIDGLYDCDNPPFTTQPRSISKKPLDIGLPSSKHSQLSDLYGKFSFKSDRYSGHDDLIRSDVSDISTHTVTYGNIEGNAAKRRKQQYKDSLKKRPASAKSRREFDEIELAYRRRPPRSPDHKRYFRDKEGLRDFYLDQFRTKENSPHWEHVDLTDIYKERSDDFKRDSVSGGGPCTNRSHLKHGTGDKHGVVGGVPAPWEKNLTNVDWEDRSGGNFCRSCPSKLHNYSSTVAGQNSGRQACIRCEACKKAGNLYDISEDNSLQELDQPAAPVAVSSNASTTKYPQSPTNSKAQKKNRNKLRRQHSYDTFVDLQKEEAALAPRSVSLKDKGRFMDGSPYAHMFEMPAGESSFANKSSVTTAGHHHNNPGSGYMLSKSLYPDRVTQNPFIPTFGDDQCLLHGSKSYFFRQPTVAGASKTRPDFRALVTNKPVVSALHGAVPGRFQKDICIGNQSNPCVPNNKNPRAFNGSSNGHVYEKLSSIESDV

The compound `COc1ccc2[nH]cc(C(=O)CN3CCC(Cc4ccccc4)CC3)c2c1` came in with an Activity in assay [1] of 86%.

In assay [1], `COc1cccc2[nH]cc(C(=O)C(=O)N3CCC(Cc4ccccc4)CC3)c12` displayed an Activity of 14%. The ED50 in the assay on Mus musculus [2] was greater than 100 µmol/kg; in the assay on Mus musculus [3] it was 76.7 µmol/kg.

On to `COc1cccc2c(C(=O)CN3CCC(Cc4ccccc4)CC3)c[nH]c12`, for which the Activity in assay [1] was 62%. Further, the IC50 in assay [4] is 2910 nM. The ED50 stood at 80.3 µmol/kg in the assay on Mus musculus [2] and 35.8 µmol/kg in the assay on Mus musculus [3].

As to `COc1ccc2[nH]cc(C(=O)CN3CCN(Cc4ccccc4)CC3)c2c1`, the results for the median effective dose (ED50) in the assay on Mus musculus [2] and in the assay on Mus musculus [3] were 98.7 µmol/kg and 63.8 µmol/kg, respectively.

In assay [1], `COc1ccc2c(C(=O)CN3CCC(Cc4ccccc4)CC3)c[nH]c2c1` gave an Activity of 4%. The figures for the ED50 with Mus musculus [2] and in the assay with Mus musculus [3] were 67.8 µmol/kg and 30.1 µmol/kg, respectively.

As to `O=C(C(=O)N1CCC(Cc2ccccc2)CC1)c1c[nH]c2cc(O)ccc12`, the Ki in assay [5] is greater than 1000 nM. Further, the Activity in assay [1] is 92%. In assay [4], this compound had an IC50 of 22 nM. For the same compound, the ED50 with Mus musculus [2] was 84.4 µmol/kg; with Mus musculus [3], 38.9 µmol/kg.

As to `O=C(CN1CCC(Cc2ccccc2)CC1)c1c[nH]c2cccc(O)c12`, the Activity in assay [1] is 77%. The compound further displayed an IC50 in assay [4] of 6640 nM. Besides, the ED50 with Mus musculus [2] was determined as 68.1 µmol/kg; with Mus musculus [3] it was 13.7 µmol/kg.

As for `COc1ccc2c(C(=O)C(=O)N3CCC(Cc4ccccc4)CC3)c[nH]c2c1`, the ED50 with Mus musculus [2] turned out to be 11.9 µmol/kg; in the assay on Mus musculus [3] it was 4.68 µmol/kg.

For `COc1ccc2[nH]cc(C(=O)C(=O)N3CCC(Cc4ccccc4)CC3)c2c1`, the Activity in assay [1] stood at 9%.

Compound `O=C(CN1CCC(Cc2ccccc2)CC1)c1c[nH]c2c(O)cccc12` returned an Activity in assay [1] of 72%. The IC50 in assay [4] came out at 7140 nM. Also, the ED50 is greater than 100 µmol/kg in the assay on Mus musculus [2] and 53.8 µmol/kg with Mus musculus [3].

For `O=C(C(=O)N1CCC(Cc2ccccc2)CC1)c1c[nH]c2c(O)cccc12`, the Activity in assay [1] was determined as 79%. This compound yielded a half-inhibitory concentration (IC50) in assay [4] of 1990 nM. Also, the results for the ED50 in the assay with Mus musculus [2] and in the assay on Mus musculus [3] were 80.5 µmol/kg and 36.2 µmol/kg, respectively.

In the case of `O=C(C(=O)N1CCC(Cc2ccccc2)CC1)c1c[nH]c2cccc(O)c12`, the Activity in assay [1] stood at 24%. In addition, the figures for the ED50 with Mus musculus [2] and in the assay on Mus musculus [3] were 52.1 µmol/kg and 28.9 µmol/kg, respectively.

On to `O=C(CN1CCC(Cc2ccccc2)CC1)c1c[nH]c2ccc(O)cc12`, for which the Ki in assay [5] is greater than 1000 nM; in assay [6], 76.5 nM. In addition, the outcome in assay [7] was Active.

In turn, `COc1cccc2c(C(=O)C(=O)N3CCC(Cc4ccccc4)CC3)c[nH]c12` displayed an Activity in assay [1] of 33%. The median effective dose (ED50) in the assay on Mus musculus [2] turned out to be 51.4 µmol/kg; with Mus musculus [3], 27.4 µmol/kg.

`COc1cccc2[nH]cc(C(=O)CN3CCC(Cc4ccccc4)CC3)c12` came in with an Activity in assay [1] of 82%. Further, in assay [4], the IC50 was 324 nM. The ED50 worked out at 32.7 µmol/kg with Mus musculus [2] and 16.2 µmol/kg in the assay on Mus musculus [3].

In turn, `O=C(CN1CCN(Cc2ccccc2)CC1)c1c[nH]c2ccccc12` registered an Activity in assay [1] of 14%.

On to `O=C(C(=O)N1CCC(Cc2ccccc2)CC1)c1c[nH]c2ccc(O)cc12`, for which the Ki in assay [5] is greater than 1000 nM.

Turning to `O=C(CN1CCC(Cc2ccccc2)CC1)c1c[nH]c2cc(O)ccc12`, the Ki in assay [5] was greater than 1000 nM; in assay [6], 43 nM. Also, the outcome in assay [7] was inactive. Further, the Activity in assay [1] amounted to 92%. This compound returned an IC50 in assay [4] of 17 nM. For the same compound, the ED50 in the assay on Mus musculus [2] was 95.4 µmol/kg; with Mus musculus [3] it was 53.7 µmol/kg.

For the compound `O=C(CN1CCN(Cc2ccccc2)CC1)c1c[nH]c2ccc(O)cc12`, the values for the Ki in assay [5] and in assay [6] were 437 nM and 557 nM, respectively. This compound also came in with an Activity in assay [1] of 27%. Moreover, the ED50 in the assay on Mus musculus [2] is greater than 100 µmol/kg; with Mus musculus [3], 44.9 µmol/kg.
